The results in this text go back to ChEMBL document CHEMBL3632461 (J Med Chem, 2015).

Data set [1] can be described thus: Drug metabolism assessed as formation of 5-(2,4-dimethoxyphenyl)-7-oxo-2,3,4,7-tetrahydrooxazolo[3,2-a]pyrimidin-4-ium at 10 uM after 60 mins by LC-MS/MS analysis in presence of human MPO/H2O2/Cl-. The data set is classed as physicochemical. As to conditions: 1 h. The method in brief:
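Also incubated at 10 μM in a human MPO/H₂O₂/Cl⁻ system. Parent and cyclic ether product tracked by LC−MS/MS using retention time and MH⁺.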

Data set [2] can be described thus: Fraction unbound in monkey plasma at 2 uM by equilibrium dialysis method. The data set is classed as ADME, cell-free, Macaca mulatta. As to conditions: rhesus monkey. The essentials: (§1)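 Compound at 2 μM in mouse, rat, dog, monkey or human plasma; unbound fraction measured by equilibrium dialysis and reported as a mean.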
The nature of data set [3]: Tmax in CD-1 mouse at 3 or 5 mg/kg, po. The data set is classed as ADME, organism-based. As to conditions: in vivo. The essentials: (§2)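 Male animals (CD-1 mice 25−35 g, cannulated Wistar-Han rats 250 g, beagle dogs 12 kg, cynomolgus monkeys 7 kg), fasted overnight and fed 1.0 or 2.0 h after dosing, water ad libitum. Oral dose 3 or 5 mg/kg in 0.5% methylcellulose. Parameters calculated from plasma concentration−time data; mean ± SD for n = 3, individual values for n = 2.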

Data set [4] can be described thus: Fraction unbound in rat plasma at 2 uM by equilibrium dialysis method. It counts as ADME, cell-free. The method in brief:
as §1

The target of data set [5] is Cytochrome P450 2D6 (Homo sapiens, UniProt P10635). Put plainly: Time-dependent inhibition of CYP2D6 in human liver microsomes. The data set is classed as ADME. The method in brief:
(§3)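 Time- and concentration-dependent CYP inhibition assessed by an IC₅₀ shift assay in human liver microsomes.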

For data set [6], the target named is Cytochrome P450 2C19 (Homo sapiens, UniProt P33261). Put plainly: Reversible inhibition of CYP2C19 (S)-Mephenytoin 4'-hydroxylase activity in human liver microsomes by LC-MS/MS analysis. It counts as ADME. The method in brief:
(§4)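 Reversible inhibition of the major CYP enzymes tested in human liver microsomes using established protocols.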

Data set [7] is described as follows: Plasma clearance in cynomolgus monkey at 1 mg/kg, iv and 3 or 5 mg/kg, po. The data set is classed as ADME, organism-based, Macaca fascicularis. The essentials:
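Male CD-1 mice (25−35 g), cannulated Wistar-Han rats (250 g), beagle dogs (12 kg) and cynomolgus monkeys (7 kg), fasted overnight and fed 1.0 or 2.0 h after dosing. iv 1 mg/kg in saline or 12% sulfobutyl ether β-cyclodextrin; po 3 or 5 mg/kg in 0.5% methylcellulose. Parameters calculated from plasma concentration−time data; mean ± SD for n = 3, individual values for n = 2.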

The nature of data set [8]: Tmax in cynomolgus monkey at 3 or 5 mg/kg, po. It counts as ADME, organism-based, Macaca fascicularis. As to conditions: in vivo. The essentials: as §2
In data set [9] the target is T1, Cytochrome P450 3A4 (Homo sapiens, UniProt P08684). Put plainly: Time-dependent inhibition of CYP3A4 in human liver microsomes. It counts as ADME. The method in brief:
as §3

Data set [10] deals with T1, Cytochrome P450 3A4. The data set can be described thus: Reversible inhibition of CYP3A4 in human liver microsomes by LC-MS/MS analysis. The data set is classed as ADME. The method in brief: as §4
In data set [11] the target is T2, Cytochrome P450 2B6 (Homo sapiens, UniProt P20813).
T2 sequence (P20813 whole entry): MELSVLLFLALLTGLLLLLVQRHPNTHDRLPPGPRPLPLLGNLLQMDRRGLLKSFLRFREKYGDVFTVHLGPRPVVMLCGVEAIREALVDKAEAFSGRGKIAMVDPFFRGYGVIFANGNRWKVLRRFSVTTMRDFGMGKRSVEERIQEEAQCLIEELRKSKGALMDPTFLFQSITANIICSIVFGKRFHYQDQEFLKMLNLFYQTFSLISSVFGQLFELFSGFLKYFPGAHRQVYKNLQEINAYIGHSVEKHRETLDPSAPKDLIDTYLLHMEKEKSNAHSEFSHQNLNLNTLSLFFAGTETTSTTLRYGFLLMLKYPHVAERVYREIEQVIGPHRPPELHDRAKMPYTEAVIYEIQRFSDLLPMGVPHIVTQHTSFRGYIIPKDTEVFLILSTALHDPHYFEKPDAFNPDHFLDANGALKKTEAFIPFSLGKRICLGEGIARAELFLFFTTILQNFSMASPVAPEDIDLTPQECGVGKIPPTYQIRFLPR
Put plainly: Reversible inhibition of CYP2B6 bupropion hydroxylase activity in human liver microsomes by LC-MS/MS analysis. It counts as ADME. The essentials: as §4

Data set [12] in a line: Drug excretion in Wistar rat urine at 1 mg/kg, iv. The data set is classed as ADME, organism-based. As to conditions: read-out: Drug excretion. The method in brief:
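Male animals (beagle dogs 12 kg, Wistar-Han rats 250 g, cynomolgus monkeys 7 kg), fasted overnight and fed 1.0 or 2.0 h after dosing, water ad libitum. Dosed iv at 1 mg/kg in saline or 12% sulfobutyl ether β-cyclodextrin. Fraction of the iv dose excreted unchanged in urine.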

Data set [13] has as its target T3, Cytochrome P450 2C8 (Homo sapiens, UniProt P10632).
T3 sequence (P10632 whole entry): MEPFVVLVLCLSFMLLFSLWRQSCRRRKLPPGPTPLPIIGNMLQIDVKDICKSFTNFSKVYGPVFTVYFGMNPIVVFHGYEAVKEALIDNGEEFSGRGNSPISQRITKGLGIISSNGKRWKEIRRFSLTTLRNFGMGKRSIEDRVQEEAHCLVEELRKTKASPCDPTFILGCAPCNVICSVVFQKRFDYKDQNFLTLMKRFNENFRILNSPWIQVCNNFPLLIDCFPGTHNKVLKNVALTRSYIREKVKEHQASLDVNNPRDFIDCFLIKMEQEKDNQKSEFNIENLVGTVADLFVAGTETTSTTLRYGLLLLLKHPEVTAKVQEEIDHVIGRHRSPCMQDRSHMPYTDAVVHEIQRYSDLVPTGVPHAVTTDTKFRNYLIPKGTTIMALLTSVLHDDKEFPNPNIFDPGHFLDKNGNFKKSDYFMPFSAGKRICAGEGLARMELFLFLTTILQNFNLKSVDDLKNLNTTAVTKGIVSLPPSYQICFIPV
Put plainly: Time-dependent inhibition of CYP2C8 in human liver microsomes. It counts as ADME. The method in brief:
as §3

Data set [14] has as its system Liver microsome. The data set can be described thus: Metabolic stability in NADPH-supplemented human liver microsomes assessed as GSH adduct formation. It counts as ADME. The essentials:
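Incubation in NADPH-supplemented human liver microsomes or cryopreserved human hepatocytes, examined for glutathione adduct formation.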

Data set [15] is described as follows: Fraction unbound in human plasma at 2 uM by equilibrium dialysis method. It counts as ADME, cell-free. The method in brief:
as §1

Data set [16] concerns the target T4, Cytochrome P450 1A2 (Homo sapiens, UniProt P05177).
T4 sequence (P05177 whole entry): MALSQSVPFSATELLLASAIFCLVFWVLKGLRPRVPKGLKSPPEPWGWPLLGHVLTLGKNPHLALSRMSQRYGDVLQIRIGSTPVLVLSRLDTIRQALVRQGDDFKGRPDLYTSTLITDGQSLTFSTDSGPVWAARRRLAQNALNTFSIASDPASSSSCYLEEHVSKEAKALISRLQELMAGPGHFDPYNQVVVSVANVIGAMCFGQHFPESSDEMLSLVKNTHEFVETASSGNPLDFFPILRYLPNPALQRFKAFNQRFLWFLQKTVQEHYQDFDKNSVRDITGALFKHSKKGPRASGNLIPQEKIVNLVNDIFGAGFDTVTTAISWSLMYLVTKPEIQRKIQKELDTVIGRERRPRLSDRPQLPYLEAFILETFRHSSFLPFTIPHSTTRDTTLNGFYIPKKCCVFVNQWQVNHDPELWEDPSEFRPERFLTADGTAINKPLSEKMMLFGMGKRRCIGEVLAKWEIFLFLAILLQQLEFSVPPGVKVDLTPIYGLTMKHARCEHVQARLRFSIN
The data set can be described thus: Time-dependent inhibition of CYP1A2 in human liver microsomes. It counts as ADME. The method in brief: as §3

Some results are limits rather than exact numbers.

T1 sequence (P08684 whole entry): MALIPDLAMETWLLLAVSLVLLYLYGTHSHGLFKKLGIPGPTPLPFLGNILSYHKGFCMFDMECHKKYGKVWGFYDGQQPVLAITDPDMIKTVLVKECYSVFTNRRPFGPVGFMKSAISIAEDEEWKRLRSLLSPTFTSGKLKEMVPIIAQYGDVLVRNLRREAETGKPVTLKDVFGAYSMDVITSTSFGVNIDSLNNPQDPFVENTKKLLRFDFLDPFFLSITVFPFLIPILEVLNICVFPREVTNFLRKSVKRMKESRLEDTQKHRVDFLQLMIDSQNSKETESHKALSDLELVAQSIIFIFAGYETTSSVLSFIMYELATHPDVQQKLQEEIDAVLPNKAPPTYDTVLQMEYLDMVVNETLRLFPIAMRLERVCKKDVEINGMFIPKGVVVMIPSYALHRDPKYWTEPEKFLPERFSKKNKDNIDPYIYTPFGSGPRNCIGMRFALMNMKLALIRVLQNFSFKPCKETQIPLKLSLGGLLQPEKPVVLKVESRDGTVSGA
Chain of Cytochrome P450 2D6 (P10635 whole entry): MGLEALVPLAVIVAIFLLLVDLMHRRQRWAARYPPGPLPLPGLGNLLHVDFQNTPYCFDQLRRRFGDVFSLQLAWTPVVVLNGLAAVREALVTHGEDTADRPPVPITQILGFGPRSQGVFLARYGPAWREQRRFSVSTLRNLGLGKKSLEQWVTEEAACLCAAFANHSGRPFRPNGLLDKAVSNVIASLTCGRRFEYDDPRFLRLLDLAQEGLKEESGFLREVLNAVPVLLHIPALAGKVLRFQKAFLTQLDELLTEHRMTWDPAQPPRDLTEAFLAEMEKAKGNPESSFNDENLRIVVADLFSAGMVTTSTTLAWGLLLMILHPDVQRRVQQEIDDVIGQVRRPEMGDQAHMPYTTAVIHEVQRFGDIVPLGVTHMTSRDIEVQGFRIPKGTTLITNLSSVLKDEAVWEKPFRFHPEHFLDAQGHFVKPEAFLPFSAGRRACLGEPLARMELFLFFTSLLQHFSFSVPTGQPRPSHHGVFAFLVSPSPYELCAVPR
Chain of Cytochrome P450 2C19 (P33261 whole entry): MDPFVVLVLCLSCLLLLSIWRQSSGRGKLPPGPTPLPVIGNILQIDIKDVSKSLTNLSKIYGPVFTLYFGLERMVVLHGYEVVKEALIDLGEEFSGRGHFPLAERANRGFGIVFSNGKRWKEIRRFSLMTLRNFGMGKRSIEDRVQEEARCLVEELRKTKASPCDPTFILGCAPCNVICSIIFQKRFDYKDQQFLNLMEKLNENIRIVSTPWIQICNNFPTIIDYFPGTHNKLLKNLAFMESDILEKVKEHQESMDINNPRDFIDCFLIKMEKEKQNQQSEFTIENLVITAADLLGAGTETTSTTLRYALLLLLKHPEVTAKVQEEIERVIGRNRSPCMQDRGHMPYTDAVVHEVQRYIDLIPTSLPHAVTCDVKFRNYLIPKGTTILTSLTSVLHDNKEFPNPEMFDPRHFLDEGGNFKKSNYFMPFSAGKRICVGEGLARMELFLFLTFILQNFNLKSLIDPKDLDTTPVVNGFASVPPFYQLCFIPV

As to `COc1ccc(-c2cc(=O)[nH]c(=S)n2CCO)c(OC)c1`, in data set [1], the Drug metabolism result is given as “metabolite_detected”.

With `COc1ccc(Cl)cc1-c1cc(=O)[nH]c(=S)n1CC(N)=O` [PF-06282999], the fraction unbound at 2 µM in data set [2] is 0.536; in [4], 0.447; in data set [15] it was 0.376. Besides, the Tmax in [3] was found to be 1 h; in data set [8], 1.5 h. In addition, the IC50 in data set [5], in data set [6], in data set [9], in data set [10], in [11] and in data set [13] was above 100 µM throughout. In addition, the 50% inhibitory concentration (IC50) in [16] was above 100 µM. The clearance in data set [7] came to 10.3 mL/min/kg. In data set [12], the dose excreted stood at 26%. For the same molecule, the Stability result in data set [14] is “Stable”.
